ChEMBL document CHEMBL4020721 (Eur J Med Chem, 2017)

Tests used:
CYP2C19 [1] = target: T1, CYP2C19 (Homo sapiens, UniProt P33261); test: Time dependent irreversible inhibition of CYP2C19 in human liver microsomes at 10 uM preincubated with compound followed by NADPH addition by LC-MS/MS analysis; format: ADME
In short: (§1)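 HLM (0.2 mg/ml) with 10 µM compound were preincubated 0, 5, 10 or 20 min at 37°C with 1 mM NADPH or PBS. Substrate cocktail (halved concentrations) plus NADPH was then added for 10 min. Metabolites were measured by LC-MS/MS. Kobs is the slope of relative activity versus preincubation time.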

[2] = Cmax in Sprague-Dawley rat plasma at 6 mg/kg, po by UPLC-MS/MS analysis; format: ADME, organism-based; design: dose 6 mg/kg, route oral
In short: (§2)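 Male Sprague-Dawley rats (180-220 g) were fasted overnight with free access to water. Dosing was intravenous (n=2) or oral at 6 mg/kg (n=3). Heparinized blood was drawn from 0 to 1440 min. Plasma was frozen at -20°C, then precipitated with acetonitrile containing internal standard, centrifuged and analysed by UPLC-MS/MS.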

[3] = Oral bioavailability in Sprague-Dawley rat plasma at 6 mg/kg by UPLC-MS/MS analysis; format: ADME, organism-based; details: Sprague-Dawley, plasma; in short: as §2
CYP2D6 [4] = target: T2, CYP2D6 (Homo sapiens, UniProt P10635); test: (§3) Reversible inhibition of CYP2D6 in human liver microsomes at 10 uM after 20 mins in presence of NADPH by LC-MS/MS analysis; format: ADME; details: liver microsomes
[5] = Half life in Sprague-Dawley rat plasma at 1 mg/kg, iv by UPLC-MS/MS analysis; format: ADME, organism-based; in short: as §2
CYP2C9 [6] = target: T3, CYP2C9 (Homo sapiens, UniProt P11712); test: (§4) Time dependent irreversible inhibition of CYP2C9 in human liver microsomes at 10 uM preincubated with compound followed by NADPH addition by LC-MS/MS analysis; format: ADME; details: liver microsomes; in short: as §1
CYP2C19 [7] = target: T1, CYP2C19; test: (§5) Reversible inhibition of CYP2C19 in human liver microsomes at 10 uM after 20 mins in presence of NADPH by LC-MS/MS analysis; format: ADME; details: liver microsomes
SNU-5 = test: Growth inhibition of human SNU5 cells after 72 hrs by CCK-8 assay; format: functional, cell-based; details: Homo sapiens, SNU-5, 72 h
[8] = (§6) Drug recovery in rat liver microsomes at 1 uM measured after 30 mins by LC-MS/MS analysis; format: ADME, microsome; details: liver microsomes, read-out: Drug recovery
[9] = AUC (0 to 24 hrs) in Sprague-Dawley rat plasma at 6 mg/kg, po by UPLC-MS/MS analysis; format: ADME, organism-based; design: dose 6 mg/kg, time < 24 hr, route oral; in short: as §2
[10] = Intrinsic clearance in human liver microsomes assessed per mg protein at 1 uM preincubated for 5 mins followed by NADPH addition measured after 5 to 30 mins by LC-MS/MS analysis; format: ADME, microsome; details: read-out: CLH
In short: (§7)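 Microsomes (0.5 mg/ml) with 1 µM compound were preincubated 5 min at 37°C in 100 mM phosphate buffer pH 7.4, then started with 1 mM NADPH. Samples were taken at 0, 5, 10 and 30 min, quenched with acetonitrile/tinidazole and run by LC-MS/MS. CLint = k / microsomal protein concentration. Midazolam was the positive control.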

CYP3A4 [11] = target: T4, CYP3A4 (Homo sapiens, UniProt P08684); test: (§8) Reversible inhibition of CYP3A4 in human liver microsomes at 10 uM after 20 mins in presence of NADPH by LC-MS/MS analysis; format: ADME; details: liver microsomes
NCI-H1993 = test: Growth inhibition of human NCI-H1993 cells after 72 hrs by CCK-8 assay; format: functional, cell-based; details: Homo sapiens, NCI-H1993, 72 h
[12] = Intrinsic clearance in monkey liver microsomes assessed per mg protein at 1 uM preincubated for 5 mins followed by NADPH addition measured after 5 to 30 mins by LC-MS/MS analysis; details: liver microsomes; read-out: CLH
CYP2D6 [13] = target: T2, CYP2D6; test: (§9) Time dependent irreversible inhibition of CYP2D6 in human liver microsomes at 10 uM preincubated with compound followed by NADPH addition by LC-MS/MS analysis; format: ADME; details: liver microsomes; in short: as §1
[14] = (§10) Drug recovery in human liver microsomes at 1 uM measured after 30 mins by LC-MS/MS analysis; format: ADME, microsome; details: liver microsomes, read-out: Drug recovery
In short: (§11)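 Liver microsomes (0.5 mg/ml) were incubated with 1 µM compound at 37°C in 100 mM phosphate buffer pH 7.4 without NADPH for 30 min. Reactions were quenched with acetonitrile/tinidazole internal standard and analysed by LC-MS/MS. Recovery (%) was taken from the compound/internal standard peak area ratio.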

[15] = Clearance in Sprague-Dawley rat plasma at 1 mg/kg, iv by UPLC-MS/MS analysis; format: ADME, organism-based; in short: as §2
CYP1A2 [16] = target: T5, CYP1A2 (Homo sapiens, UniProt P05177); test: (§12) Time dependent irreversible inhibition of CYP1A2 in human liver microsomes at 10 uM preincubated with compound followed by NADPH addition by LC-MS/MS analysis; format: ADME; details: liver microsomes; in short: as §1
T5 sequence (P05177 whole entry): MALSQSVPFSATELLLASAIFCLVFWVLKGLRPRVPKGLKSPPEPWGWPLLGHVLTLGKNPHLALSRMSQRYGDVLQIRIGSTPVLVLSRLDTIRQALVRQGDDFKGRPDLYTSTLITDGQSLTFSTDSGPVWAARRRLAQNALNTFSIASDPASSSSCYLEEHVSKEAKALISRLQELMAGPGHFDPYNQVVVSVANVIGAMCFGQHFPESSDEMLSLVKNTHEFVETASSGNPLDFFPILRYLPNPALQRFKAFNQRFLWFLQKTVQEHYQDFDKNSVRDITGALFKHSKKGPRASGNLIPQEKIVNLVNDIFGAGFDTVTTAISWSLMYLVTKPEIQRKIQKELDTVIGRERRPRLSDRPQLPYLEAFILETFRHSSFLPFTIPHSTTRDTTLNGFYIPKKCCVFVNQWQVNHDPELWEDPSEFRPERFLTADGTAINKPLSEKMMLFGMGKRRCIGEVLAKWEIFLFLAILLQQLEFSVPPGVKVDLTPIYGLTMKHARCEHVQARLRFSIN

CYP1A2 [17] = target: T5, CYP1A2; test: Reversible inhibition of CYP1A2 in human liver microsomes at 10 uM after 20 mins in presence of NADPH by LC-MS/MS analysis; format: ADME
CYP2C9 [18] = target: T3, CYP2C9; test: (§13) Reversible inhibition of CYP2C9 in human liver microsomes at 10 uM after 20 mins by in presence of NADPH LC-MS/MS analysis; format: ADME; details: liver microsomes
[19] = Intrinsic clearance in rat liver microsomes assessed per mg protein at 1 uM preincubated for 5 mins followed by NADPH addition measured after 5 to 30 mins by LC-MS/MS analysis; format: ADME, microsome; details: read-out: CLH; in short: as §7
CYP3A4 [20] = target: T4, CYP3A4; test: (§14) Time dependent irreversible inhibition of CYP3A4 in human liver microsomes at 10 uM preincubated with compound followed by NADPH addition by LC-MS/MS analysis; format: ADME; details: liver microsomes; in short: as §1
[21] = Volume of distribution at steady state in Sprague-Dawley rat plasma at 1 mg/kg, iv by UPLC-MS/MS analysis; format: ADME, organism-based; details: read-out: Vdss
In short: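 Male Sprague-Dawley rats (180-220 g), fasted overnight with water available, dosed iv (n=2). Blood on heparin collected from 0 to 1440 min. Plasma obtained by centrifugation and stored at -20°C. Proteins precipitated with acetonitrile containing internal standard, then UPLC-MS/MS. Vss taken from the iv data.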

[22] = Drug recovery in monkey liver microsomes at 1 uM measured after 30 mins by LC-MS/MS analysis
Cytochrome P450 2C9 [23] = target: T6, Cytochrome P450 2C9 (Homo sapiens, UniProt P11712); test: as §4; format: ADME; details: microsomes, 10 µM; in short: as §1
Liver [24] = test: as §6; format: ADME, microsome; details: microsomes, 0.5 h, 1 µM
Cytochrome P450 2D6 [25] = target: T7, Cytochrome P450 2D6 (Homo sapiens, UniProt P10635); test: as §9; format: ADME; details: microsomes, 10 µM; in short: as §1
Cytochrome P450 1A2 = Cytochrome P450 1A2 (Homo sapiens, UniProt P05177); test: as §12; format: ADME; details: microsomes, 10 µM; in short: as §1
Cytochrome P450 3A4 [26] = target: T8, Cytochrome P450 3A4 (Homo sapiens, UniProt P08684); test: as §14; format: ADME; details: microsomes, 10 µM; in short: as §1
Liver [27] = test: as §10; format: ADME, microsome; details: microsomes, 0.5 h, 1 µM; in short: as §11
Cytochrome P450 2D6 [28] = target: T7, Cytochrome P450 2D6; test: as §3; format: ADME; details: microsomes, 20 min, 10 µM
Cytochrome P450 2C19 = Cytochrome P450 2C19 (Homo sapiens, UniProt P33261); test: as §5; format: ADME; details: microsomes, 20 min, 10 µM
Cytochrome P450 3A4 [29] = target: T8, Cytochrome P450 3A4; test: as §8; format: ADME; details: microsomes, 20 min, 10 µM
Cytochrome P450 2C9 [30] = target: T6, Cytochrome P450 2C9; test: as §13; format: ADME; details: microsomes, 20 min, 10 µM

T3 sequence (P11712 whole entry): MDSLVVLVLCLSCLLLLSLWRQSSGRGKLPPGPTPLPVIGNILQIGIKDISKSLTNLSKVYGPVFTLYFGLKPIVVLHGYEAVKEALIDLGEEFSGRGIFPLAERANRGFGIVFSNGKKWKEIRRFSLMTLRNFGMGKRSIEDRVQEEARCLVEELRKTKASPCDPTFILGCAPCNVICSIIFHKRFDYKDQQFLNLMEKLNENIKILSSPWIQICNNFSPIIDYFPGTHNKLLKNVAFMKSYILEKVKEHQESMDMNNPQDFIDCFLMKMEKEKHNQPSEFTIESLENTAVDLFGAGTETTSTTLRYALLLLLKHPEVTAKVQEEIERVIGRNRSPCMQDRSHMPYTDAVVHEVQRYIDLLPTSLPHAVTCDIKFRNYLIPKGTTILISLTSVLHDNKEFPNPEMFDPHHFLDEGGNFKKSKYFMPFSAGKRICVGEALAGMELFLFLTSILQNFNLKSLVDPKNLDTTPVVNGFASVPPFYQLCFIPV
T2 sequence (P10635 whole entry): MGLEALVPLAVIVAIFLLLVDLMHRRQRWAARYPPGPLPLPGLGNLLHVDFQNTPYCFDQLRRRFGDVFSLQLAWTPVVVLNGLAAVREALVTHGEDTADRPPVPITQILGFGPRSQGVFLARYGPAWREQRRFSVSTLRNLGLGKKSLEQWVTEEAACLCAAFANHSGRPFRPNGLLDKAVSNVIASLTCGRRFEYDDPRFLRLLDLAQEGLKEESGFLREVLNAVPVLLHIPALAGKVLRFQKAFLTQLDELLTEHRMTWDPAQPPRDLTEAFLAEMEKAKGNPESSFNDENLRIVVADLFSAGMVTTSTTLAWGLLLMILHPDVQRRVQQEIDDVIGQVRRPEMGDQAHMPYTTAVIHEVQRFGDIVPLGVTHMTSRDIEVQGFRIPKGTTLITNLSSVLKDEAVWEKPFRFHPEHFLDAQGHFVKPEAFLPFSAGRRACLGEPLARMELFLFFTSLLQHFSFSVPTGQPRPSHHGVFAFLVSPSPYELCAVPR
T4 sequence (P08684 whole entry): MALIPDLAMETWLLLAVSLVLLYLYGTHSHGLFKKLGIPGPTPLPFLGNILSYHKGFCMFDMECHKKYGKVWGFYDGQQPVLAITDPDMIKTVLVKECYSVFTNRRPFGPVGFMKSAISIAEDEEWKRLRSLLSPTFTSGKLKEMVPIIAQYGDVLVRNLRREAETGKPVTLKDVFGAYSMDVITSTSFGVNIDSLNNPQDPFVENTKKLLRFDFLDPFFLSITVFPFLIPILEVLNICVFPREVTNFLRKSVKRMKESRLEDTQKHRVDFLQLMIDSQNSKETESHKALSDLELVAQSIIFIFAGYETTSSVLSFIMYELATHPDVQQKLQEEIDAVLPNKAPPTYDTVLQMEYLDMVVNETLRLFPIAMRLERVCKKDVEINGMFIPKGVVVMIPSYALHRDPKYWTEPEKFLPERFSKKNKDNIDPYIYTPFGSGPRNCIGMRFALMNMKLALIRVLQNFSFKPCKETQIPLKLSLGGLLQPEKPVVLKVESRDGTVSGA
T1 sequence (P33261 whole entry): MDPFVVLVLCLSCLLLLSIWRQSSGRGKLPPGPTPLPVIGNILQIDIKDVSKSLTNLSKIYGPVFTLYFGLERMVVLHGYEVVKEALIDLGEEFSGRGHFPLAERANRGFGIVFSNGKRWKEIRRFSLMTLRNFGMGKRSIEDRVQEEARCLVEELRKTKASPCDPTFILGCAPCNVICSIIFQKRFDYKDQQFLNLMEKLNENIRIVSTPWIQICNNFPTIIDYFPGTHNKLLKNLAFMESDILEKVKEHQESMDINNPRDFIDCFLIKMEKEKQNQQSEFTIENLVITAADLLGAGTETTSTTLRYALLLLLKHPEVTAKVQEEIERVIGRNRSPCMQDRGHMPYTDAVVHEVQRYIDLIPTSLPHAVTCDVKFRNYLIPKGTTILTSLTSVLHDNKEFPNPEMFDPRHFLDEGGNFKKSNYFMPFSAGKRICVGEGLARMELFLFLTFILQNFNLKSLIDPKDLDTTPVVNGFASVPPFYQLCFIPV
T6 sequence (P11712 whole entry): as the sequence (P11712 whole entry) above
T7 sequence (P10635 whole entry): as the sequence (P10635 whole entry) above
T8 sequence (P08684 whole entry): as the sequence (P08684 whole entry) above
Sequence of Cytochrome P450 2C19 (P33261 whole entry): as the sequence (P33261 whole entry) above

CC(c1cc2cc(-c3cnn(C)c3)cnc2cc1F)n1nnc2ncc(-c3ccc(C(N)=O)c(F)c3)nc21 (stereo not given)
inhibition at 10 µM (CYP2C19 [1]): < 50%
Cmax [2]: 98.9 ng/mL
bioavailability [3]: 8.2%
inhibition at 20 min, 10 µM (CYP2D6 [4]): < 50%
half-life [5]: 3.2 h
inhibition at 10 µM (CYP2C9 [6]): < 50%
inhibition at 20 min, 10 µM (CYP2C19 [7]): < 50%
IC50 (SNU-5): 600 pM
remaining at 0.5 h, 1 µM [8]: 115%
AUC(0-t) at 24 h [9]: 879 ng·h/mL
microsomal CLint at 1 µM [10]: 2 µL/min/mg
inhibition at 20 min, 10 µM (CYP3A4 [11]): < 50%
IC50 (NCI-H1993): 900 pM
microsomal CLint at 1 µM [12]: 6 µL/min/mg
inhibition at 10 µM (CYP2D6 [13]): < 50%
remaining at 0.5 h, 1 µM [14]: 120%
clearance [15]: 9.33 mL/min/kg
inhibition at 10 µM (CYP1A2 [16]): < 50%
inhibition at 20 min, 10 µM (CYP1A2 [17]): < 50%
inhibition at 20 min, 10 µM (CYP2C9 [18]): < 50%
microsomal CLint at 1 µM [19]: 1 µL/min/mg
inhibition at 10 µM (CYP3A4 [20]): < 50%
Vd [21]: 2 L/kg
remaining at 0.5 h, 1 µM [22]: 103%

CC(c1ccc2ncc(-c3cnn(C)c3)cc2c1)n1nnc2ncc(-c3ccc(C(N)=O)c(F)c3)nc21 (stereo not given)
inhibition at 20 min, 10 µM (CYP2D6 [4]): < 50%
TDI (Cytochrome P450 2C9 [23]): Active
inhibition at 20 min, 10 µM (CYP2C19 [7]): < 50%
IC50 (SNU-5): 700 pM
Drug recovery (Liver [24]): 128%
microsomal CLint at 1 µM [10]: 3 µL/min/mg
inhibition at 20 min, 10 µM (CYP3A4 [11]): < 50%
IC50 (NCI-H1993): 900 pM
microsomal CLint at 1 µM [12]: 30 µL/min/mg
TDI (Cytochrome P450 2D6 [25]): Active
remaining at 0.5 h, 1 µM [14]: 120%
TDI (Cytochrome P450 1A2): Active
inhibition at 20 min, 10 µM (CYP1A2 [17]): < 50%
inhibition at 20 min, 10 µM (CYP2C9 [18]): < 50%
microsomal CLint at 1 µM [19]: 10 µL/min/mg
TDI (Cytochrome P450 3A4 [26]): Active
remaining at 0.5 h, 1 µM [22]: 98%

CC(c1ccc2ncc(-c3cnn(C)c3)cc2c1)n1nnc2ncc(-c3cnn(C)c3)nc21 (stereo not given)
IC50 (SNU-5): 500 pM
remaining at 0.5 h, 1 µM [8]: 115%
microsomal CLint at 1 µM [10]: 12 µL/min/mg
microsomal CLint at 1 µM [12]: 42 µL/min/mg
Drug recovery (Liver [27]): 123%
microsomal CLint at 1 µM [19]: 22 µL/min/mg
remaining at 0.5 h, 1 µM [22]: 79%

CC(c1c(F)cc2ncc(-c3cnn(C)c3)cc2c1F)n1nnc2ncc(-c3ccncc3)nc21 (stereo not given)
inhibition at 10 µM (CYP2C19 [1]): < 50%
inhibition (INH) (Cytochrome P450 2D6 [28]): Active
inhibition at 10 µM (CYP2C9 [6]): < 50%
inhibition (INH) (Cytochrome P450 2C19): Active
IC50 (SNU-5): 1200 pM
remaining at 0.5 h, 1 µM [8]: 98%
microsomal CLint at 1 µM [10]: 9 µL/min/mg
inhibition (INH) (Cytochrome P450 3A4 [29]): Active
IC50 (NCI-H1993): 200 pM
microsomal CLint at 1 µM [12]: 106 µL/min/mg
inhibition at 10 µM (CYP2D6 [13]): < 50%
remaining at 0.5 h, 1 µM [14]: 101%
inhibition at 10 µM (CYP1A2 [16]): < 50%
inhibition (INH) (Cytochrome P450 2C9 [30]): Active
microsomal CLint at 1 µM [19]: 26 µL/min/mg
inhibition at 10 µM (CYP3A4 [20]): < 50%
remaining at 0.5 h, 1 µM [22]: 99%
